Data from article PMC10436028 (RSC Advances, 2023).

Assays:
Format in all cases: cell-based
A-375 cell line = assay: MTT assay, melanoma A-375 cell line; details: Homo sapiens, A-375, 48 h, read-out: IC50 against A-375
Outline: (§1)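 Test compound dissolved in PBS with 0.5% DMSO and diluted in the same solvent. Cells were grown in DMEM with 10% FBS and 1% penicillin-streptomycin at 37 °C, 5% CO2. They were trypsinised, seeded and held 48 h, then given fresh medium. Exposure was 15.62–500 μM for 48 h. MTT (0.5 mg.mL−1) ran 4 h, formazan was dissolved in DMSO, and A570 read. Six vehicle wells per plate served as control. Viability was computed, in triplicate, as mean ± SD.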

MCF-7 cell line = assay: MTT assay, breast cancer MCF-7 cell line; details: Homo sapiens, MCF7, 48 h, read-out: IC50 against MCF-7
Outline: as §1

HEK-293 cell line = assay: MTT toxicity assay, normal cell line HEK-293; details: Homo sapiens, HEK293, 48 h, read-out: IC50 against HEK-293
Outline: as §1

SMILES	IC50 (A-375 cell line) [µM]	IC50 (MCF-7 cell line) [µM]	IC50 (HEK-293 cell line) [µM]
CCOC(=O)CCCn1cc(CN2CCN(c3nc4c(c(=O)n(C)c(=O)n4C)n3C)CC2)nn1 [Compound 12g, Ethyl 4-(4-((4-(1,3,7-trimethyl-2,6-dioxo-2,3,6,7-tetrahydro-1H-purin-8-yl)piperazin-1-yl)methyl)-1H-1,2,3-triazol-1-yl)butanoate]	> 500	> 500	> 500
Cn1c(=O)c2c(nc(N3CCN(Cc4cn(C(c5ccccc5)c5ccccc5)nn4)CC3)n2C)n(C)c1=O [Compound 12c, 8-(4-((1-Benzhydryl-1H-1,2,3-triazol-4-yl)methyl)piperazin-1-yl)-1,3,7-trimethyl-3,7-dihydro-1H-purine-2,6-dione]	> 500	> 500	> 500
Cn1c(=O)c2c(nc(N3CCN(Cc4cn(Cc5ccccc5)nn4)CC3)n2C)n(C)c1=O [Compound 12a, 8-(4-((1-Benzyl-1H-1,2,3-triazol-4-yl)methyl)piperazin-1-yl)-1,3,7-trimethyl-3,7-dihydro-1H-purine-2,6-dione]	> 500	> 500	> 500
CCCCCCCCCCn1cc(CN2CCN(c3nc4c(c(=O)n(C)c(=O)n4C)n3C)CC2)nn1 [Compound 12k, 8-(4-((1-Decyl-1H-1,2,3-triazol-4-yl)methyl)piperazin-1-yl)-1,3,7-trimethyl-3,7-dihydro-1H-purine-2,6-dione]	367 ± 3.4	175 ± 3.2	> 500
Cn1c(=O)c2c(nc(N3CCN(Cc4cn(CCCN5C(=O)c6ccccc6S5(=O)=O)nn4)CC3)n2C)n(C)c1=O [Compound 12n, 8-(4-((1-(3-(1,1-Dioxido-3-oxobenzo[d]isothiazol-2(3H)-yl)propyl)-1H-1,2,3-triazol-4-yl)methyl)piperazin-1-yl)-1,3,7-trimethyl-3,7-dihydro-1H-purine-2,6-dione]	> 500	> 500	> 500
Cn1c(=O)c2c(nc(N3CCN(Cc4cn(CC(=O)OCc5ccccc5)nn4)CC3)n2C)n(C)c1=O [Compound 12b, Benzyl 2-(4-((4-(1,3,7-trimethyl-2,6-dioxo-2,3,6,7-tetrahydro-1H-purin-8-yl)piperazin-1-yl)methyl)-1H-1,2,3-triazol-1-yl)acetate]	> 500	> 500	> 500
Cn1c(=O)c2c(nc(N3CCN(Cc4cn(CCCc5ccccc5)nn4)CC3)n2C)n(C)c1=O [Compound 12d, 1,3,7-Trimethyl-8-(4-((1-(3-phenylpropyl)-1H-1,2,3-triazol-4-yl)methyl)piperazin-1-yl)-3,7-dihydro-1H-purine-2,6-dione]	> 500	> 500	> 500
Cn1c(=O)c2c(nc(N3CCN(Cc4cn(CCCCN5C(=O)c6ccccc6S5(=O)=O)nn4)CC3)n2C)n(C)c1=O [Compound 12m, 8-(4-((1-(4-(1,1-Dioxido-3-oxobenzo[d]isothiazol-2(3H)-yl)butyl)-1H-1,2,3-triazol-4-yl)methyl)piperazin-1-yl)-1,3,7-trimethyl-3,7-dihydro-1H-purine-2,6-dione]	> 500	> 500	> 500
CCCCCCCn1cc(CN2CCN(c3nc4c(c(=O)n(C)c(=O)n4C)n3C)CC2)nn1 [Compound 12h, 8-(4-((1-Heptyl-1H-1,2,3-triazol-4-yl)methyl)piperazin-1-yl)-1,3,7-trimethyl-3,7-dihydro-1H-purine-2,6-dione]	498 ± 2	306 ± 1.8	> 500
Cn1c(=O)c2c(nc(N3CCN(Cc4cn(CCc5ccccc5)nn4)CC3)n2C)n(C)c1=O [Compound 12e, 1,3,7-Trimethyl-8-(4-((1-phenethyl-1H-1,2,3-triazol-4-yl)methyl)piperazin-1-yl)-3,7-dihydro-1H-purine-2,6-dione]	> 500	> 500	> 500
CCCCCCCCn1cc(CN2CCN(c3nc4c(c(=O)n(C)c(=O)n4C)n3C)CC2)nn1 [Compound 12j, 1,3,7-Trimethyl-8-(4-((1-octyl-1H-1,2,3-triazol-4-yl)methyl)piperazin-1-yl)-3,7-dihydro-1H-purine-2,6-dione]	323 ± 2.6	245 ± 2.3	418 ± 2.4
Cn1c(=O)c2c(nc(N3CCN(Cc4cn(CCCCCN5C(=O)c6ccccc6C5=O)nn4)CC3)n2C)n(C)c1=O [Compound 12l, 8-(4-((1-(5-(1,3-Dioxoisoindolin-2-yl)pentyl)-1H-1,2,3-triazol-4-yl)methyl)piperazin-1-yl)-1,3,7-trimethyl-3,7-dihydro-1H-purine-2,6-dione]	> 500	> 500	> 500
CN(Cc1cnc2nc(N)nc(N)c2n1)c1ccc(C(=O)N[C@@H](CCC(=O)O)C(=O)O)cc1 [MTX, methotrexate, reference compound]	418 ± 2	343 ± 3.6	199 ± 2.4
Cc1ccc(Cn2cc(CN3CCN(c4nc5c(c(=O)n(C)c(=O)n5C)n4C)CC3)nn2)cc1 [Compound 12f, 1,3,7-Trimethyl-8-(4-((1-(4-methylbenzyl)-1H-1,2,3-triazol-4-yl)methyl)piperazin-1-yl)-3,7-dihydro-1H-purine-2,6-dione]	> 500	> 500	> 500
Cn1c(=O)c2c(nc(N3CCN(Cc4cn(CCCCCN5C(=O)c6ccccc6S5(=O)=O)nn4)CC3)n2C)n(C)c1=O [Compound 12o, 8-(4-((1-(5-(1,1-Dioxido-3-oxobenzo[d]isothiazol-2(3H)-yl)pentyl)-1H-1,2,3-triazol-4-yl)methyl)piperazin-1-yl)-1,3,7-trimethyl-3,7-dihydro-1H-purine-2,6-dione]	> 500	> 500	> 500
CCCCCCn1cc(CN2CCN(c3nc4c(c(=O)n(C)c(=O)n4C)n3C)CC2)nn1 [Compound 12i, 8-(4-((1-Hexyl-1H-1,2,3-triazol-4-yl)methyl)piperazin-1-yl)-1,3,7-trimethyl-3,7-dihydro-1H-purine-2,6-dione]	371 ± 2.5	260 ± 2.2	371 ± 2.3
